Compound activity deposited in PubChem BioAssay by several laboratories.
Shown are actives, neighbours in structure and some others; about 2.1% of the full set was active somewhere.
Runt-SMMHC FRET: inhibitors of RUNX1 Runt–CBFb-SMMHC binding, primary screen, biochemical, FRET, Cerulean-Runt, Venus-CBFb-SMMHC, uHTS | Runt-related transcription factor 1 (Homo sapiens) + Core-binding factor subunit beta … | Cerulean-Runt/Venus-CBFb-SMMHC FRET ratio 530/480, 1 h | inhibition, % at 20 µM | 220,000 compounds, 0.74% hits | AID 1434, 2008;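 active means mean inhibition across duplicate retests at 20 µM reaching about 50%, limit read from the data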;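 further: 0% = DMSO wells and 100% = wells with excess untagged CBFb-SMMHC; inhibitors lower the FRET ratio by blocking Runt binding to CBFb-SMMHC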
RanGTP-Imp inh: inhibitors of RanGTP-importin-beta interaction, primary screen, biochemical, FRET, CFP-Ran, YFP-importin-beta, homogeneous; inhibition, % (no concentration beside the values); cell-free CFP-Ran/YFP-importin-beta FRET ratio; Ran GTPase (GTP-bound) - importin-beta complex; 300,000 compounds, 1.1% hits;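 active means more than half of the replicate wells show a fall in the fluorescence ratio signal beyond about 16%, limit read from the data, passing the limit was not always enough; inconclusive means exactly half of the replicate wells pass the set limit; inactive means fewer than half of replicates pass the limit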;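 further: 0% = DMSO wells and 100% = Ran loaded with GDP instead of GTP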
MEX-5 binding: MEX-5 zinc finger RNA-binding disruptors – biochemical, C. elegans, fluorescence polarization, MLPCN library, primary screen. Zinc finger protein mex-5 (Caenorhabditis elegans), Q9XUB2. MEX-5/FITC-TCR2 RNA binding; hits give low values. activity score (negative = inhibition of binding), % at 10 µM. 300,000 compounds, 0.38% hits. AID 1832, 2009;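 active means inhibition past about -25% in most replicates, and total fluorescence under double the plate's negative control median, limit read from the data; inconclusive means replicates evenly split on the limit, or fluorescence at least double controls; inactive means too little inhibition in most replicates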;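 further: 0% = DMSO and -100% = 5 µM competing unlabeled TCR2 RNA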
Target sequence (Q9XUB2 whole entry, looked up): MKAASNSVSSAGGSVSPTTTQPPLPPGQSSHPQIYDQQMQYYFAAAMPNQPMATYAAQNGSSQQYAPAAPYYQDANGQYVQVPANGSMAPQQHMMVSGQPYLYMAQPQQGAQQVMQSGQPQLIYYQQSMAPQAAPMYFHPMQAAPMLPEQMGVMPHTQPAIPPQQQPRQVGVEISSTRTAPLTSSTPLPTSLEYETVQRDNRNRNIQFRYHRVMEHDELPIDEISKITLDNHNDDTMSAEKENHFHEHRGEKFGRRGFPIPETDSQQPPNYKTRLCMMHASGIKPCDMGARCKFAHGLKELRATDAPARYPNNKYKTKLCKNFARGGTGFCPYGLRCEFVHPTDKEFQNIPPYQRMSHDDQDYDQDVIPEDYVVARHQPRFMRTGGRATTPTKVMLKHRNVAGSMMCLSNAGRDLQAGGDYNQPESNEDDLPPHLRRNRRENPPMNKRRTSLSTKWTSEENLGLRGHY
Runt-CBFb FRET: inhibitors of RUNX1 Runt–CBFb binding, primary screen, biochemical, FRET, Cerulean-Runt, Venus-CBFb, uHTS | inhibition, % at 20 µM | 220,000 compounds, 0.46% hits | AID 1496, 2009 | Cerulean-Runt/Venus-CBFb FRET ratio 530/480, 1 h | Runt-related transcription factor 1 (Homo sapiens) + Core-binding factor subunit beta …;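 active means inhibition over about 50% at 20 µM in the single-dose screen, limit read from the data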;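 further: 0% = DMSO wells and 100% = excess unlabeled CBFb competitor control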
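Assay system: Cerulean-Runt domain / Medium: Tris 50 mM pH 7.5, KCl, K2SO4, 0.01% BSA / Timing: protein complex preformed 1 h, compound exposure 1 h, room temperature, dark / Measured by: FRET, excitation 422 nm, emission at 530 and 480 nm / Evaluation: loss of energy transfer signal / Control set: 5 µM unlabeled CBFb as full-inhibition high control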
KLK7 zymogen act: proKLK7 zymogen activators, primary screen, biochemical, fluorescence intensity | Kallikrein-7 (Homo sapiens), P49862 | activation, % at 7 µM | 370,000 compounds, 0.9% hits | purified proKLK7, EDANS-DABCYL substrate fluorescence; 100% is mature enzyme control, 0% vehicle;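 active means activation above the mean of all tested compounds plus 3 SD, computed per campaign excluding outliers beyond control limits, cut at about 13% in these data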
Target sequence (P49862 whole entry, looked up): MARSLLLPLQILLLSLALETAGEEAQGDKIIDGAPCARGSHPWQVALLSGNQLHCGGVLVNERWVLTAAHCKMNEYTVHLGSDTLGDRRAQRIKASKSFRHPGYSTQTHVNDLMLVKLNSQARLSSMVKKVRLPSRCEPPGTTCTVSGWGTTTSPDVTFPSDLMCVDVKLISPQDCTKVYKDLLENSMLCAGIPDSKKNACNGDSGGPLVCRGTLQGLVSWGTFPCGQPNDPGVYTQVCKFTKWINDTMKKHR
proKLK7 act conf: proKLK7 zymogen activators, confirmation, biochemical, fluorescence intensity, triplicate; shares compounds with KLK7 zymogen act; purified proKLK7, EDANS-DABCYL substrate fluorescence; scaled: vehicle 0, mature enzyme 100; activation, % at 7 µM; 3,200 compounds, 68% hits;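 active means activation, as change over the incubation, above the mean of all tested compounds plus 3 SD, cut at about 13% in these data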
EDANS interfere: EDANS-DABCYL substrate optical interference, artefact control for kallikrein-7 zymogen activator project, biochemical, fluorescence intensity, high throughput; shares compounds with KLK7 zymogen act; no enzyme, 4 h; solvent 0%, active enzyme control 100%; activation, % at 7 µM; 3,200 compounds, 80% hits; AID 686952, 2013;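 active means activation above the all-compound mean plus 3 SD, ignoring values outside control-based bounds, cut at about 4.8% in these data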;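 further: value is the 4 h activation minus the activation read at time zero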
K7 EDANS ctr: EDANS fluorescence interference in dose response, no enzyme. EC50, µM. EDANS-DABCYL peptide fluorescence interference. 250 compounds, 20% hits. shares compounds with KLK7 zymogen act;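 active means compounds that raise the fluorescence signal in this interference counterscreen, with EC50 at or below 10 µM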;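 further: intact quenched peptide substrate alone read at 355 nm excitation and 520 nm emission; signal is fluorescence gain from T0 to T4 after four hours at room temperature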
Active calls of the source: *; i = inactive; ? = inconclusive; · = no result given.

SMILES | Runt-SMMHC FRET | RanGTP-Imp inh | MEX-5 binding | Runt-CBFb FRET | KLK7 zymogen act | proKLK7 act conf | EDANS interfere | others
Cc1ccc(NS(=O)(=O)c2ccc(C(=O)N3CC(C)CC(C)C3)cc2)cc1 (centres undefined) | · | 7 | 0 | · | 1 | · | ·
CC1(C(=O)NS(=O)(=O)c2ccccc2Cl)CCN1C(=O)Cc1cccc2ccccc12 (centres undefined) | · | · | · | · | 0 | · | ·
COC(=O)c1c(C#N)c(N)nc2c1CCCC2 | 13 | 2 | 3 | 6 | 78* | 72* | 75*
CCc1nc2ccc(C(=O)NCCCn3ccnc3)cn2c1N(C)Cc1nccs1 | · | · | · | · | 0 | · | ·
COc1cc(OC)c(/C=N/NC(=O)c2ccncc2)c(OC)c1 | · | -2 | -2 | · | 14* | 8 | 9.1*
O=C(N[C@H](C(=O)N1CCC[C@H]1C(=O)NCc1ccccc1)C1CCCCC1)c1ccc(Cl)cc1Cl | · | · | · | · | 0 | · | ·
CN(C(=O)C(C)(C)C)[C@H]1C[C@H]2c3[nH]c4ccccc4c3CCN2C(=O)[C@H]1CO | · | · | · | · | 27* | 9 | 9.6*
COc1cc2c(cc1OC)CN(C1CCCN(Cc3cccc(C(C)=O)c3)C1)CC2 (centres undefined) | · | · | · | · | 23* | 10 | 12*
O=c1[nH]c(NNC(=S)NC2CCCCC2)nc2c1C1(CCCC1)Cc1ccccc1-2 | -2 | 2 | 0 | 8 | 1 | · | ·
COc1ccc(-c2cc(C(F)F)n3ncc(C(=O)N4CCN(C)CC4)c3n2)cc1 | 11 | -1 | 0 | -1 | 15* | -4 | -13
Oc1cnc2ccccc2c1CN1CCOCC1 | 3 | 9 | 1 | -1 | 15* | 5 | 6.9*
CCOP(=O)(OCC)C(NC(=O)c1cccs1)C(F)(F)F (centres undefined) | -7 | 0 | 0 | 1 | 167* | 241* | 247*
COC(=O)C1=CNC=C(C(=O)OC)C1c1ccc(Cl)cc1 | 83* | 4 | 2 | 38 | 14* | 81* | 80*
COc1cc(/C=C2\SC(=O)N(CC(=O)Nc3ccccc3F)C2=O)cc(Cl)c1O | · | -9 | -1 | · | 0 | · | ·
COc1ccc(OC)c(C(c2c(O)nc(SC)[nH]c2=O)c2c(O)nc(SC)[nH]c2=O)c1 | · | 2 | 1 | · | 13* | 15* | 15*
COC(=O)c1scc2c(=O)cc(C(F)(F)F)[nH]c12 | 84* | 117* | -15 | 10 | 59* | 76* | 83*
CSCCNC(=O)C1(C)CCN1C(=O)c1sccc1C (centres undefined) | · | · | · | · | 0 | · | ·
CCOCCCNc1nc2nc3ccc(C)cn3c(=O)c2cc1C(=O)NCC1CCCO1 (centres undefined) | · | -1 | -34* | · | 55* | 16* | 26*
CCC(C)(C)C1CCC2(CC1)NC(=O)N(CC(=O)NC(C)CCc1ccccc1)C2=O (centres undefined) | · | · | · | · | 0 | · | ·
COc1ccc(-c2cc(C(=O)N3CCCCCC3)c3cc(C)ccc3n2)cc1 | · | 0 | -4 | · | -90 | · | ·
c1ccc2c(c1)NC1(CCCCC1)n1c-2nc2ccccc21 | 22 | -2 | -4 | 4 | 63* | 7 | 12*
C#CCn1c(=NC(=O)c2ccc(S(=O)(=O)N3CCc4ccccc4C3)cc2)sc2cc(S(N)(=O)=O)ccc21 | -6 | 10 | -5 | -4 | · | · | ·
O=C(CSc1nnc(-c2ccc(O)cc2)n1Cc1ccco1)c1cccs1 | 3 | -2 | -2 | 16 | 0 | · | ·
COc1ccc(NC(=O)c2ccc(NC(=O)CSc3nc(N)cc(=O)[nH]3)cc2)cc1 | · | · | · | · | 23* | 17* | 14* | K7 EDANS ctr=i
COCCNc1oc(/C=C/c2ccccc2)nc1C#N | 33 | 2 | 0 | 10 | 106* | 71* | 76*
SMILES | Runt-SMMHC FRET | RanGTP-Imp inh | MEX-5 binding | Runt-CBFb FRET | KLK7 zymogen act | proKLK7 act conf | EDANS interfere | others
Cc1cn(CC(=O)NCCNc2ccc([N+](=O)[O-])cn2)c(=O)[nH]c1=O | · | · | · | · | 0 | · | ·
COCCn1c(=NC(=O)c2ccc(S(=O)(=O)N3CCc4ccccc4C3)cc2)sc2cc(S(N)(=O)=O)ccc21 | -6 | 1 | 0 | -7 | 305* | 63* | 80*
O=C(Nc1ccc(F)c(Cl)c1)c1ccc2nc([C@@H]3O[C@H](CO)[C@H](O)[C@H](O)[C@H]3O)[nH]c2c1 | · | · | · | · | 0 | · | ·
COc1nc(-c2cccc([N+](=O)[O-])c2)nc2ccccc12 | 0 | -3 | 2 | -1 | 0 | · | ·
CCc1cc2c(CN3CCN(CC)CC3)cc(=O)oc2cc1O | 61* | 115* | -1 | 18 | 71* | 73* | 75*
CC(C)N(CCC(=O)c1ccc2ccccc2c1)Cc1ccccc1 | · | · | · | · | 14* | 15* | 18*
O=C1NC[C@@H](CCCCN2C[C@H](Cc3ccccc3)N(Cc3ccccc3)C(=O)C2=O)N(Cc2ccccc2)C1=O | · | · | · | · | 0 | · | ·
COc1ccc(-c2cc3ccc(OCC(N)=O)cc3oc2=O)cc1OC | · | 3 | ? | · | 1 | · | ·
Cc1cc(=O)oc2c3c(cc(OCC(=O)NCC(=O)N[C@H](C(=O)O)C(C)C)c12)OC(C)(C)CC3 | · | 4 | 0 | · | 43* | 62* | 72*
COCCCN1C2=C(C(=O)CC(C)(C)C2)C(c2ccc(OC)c(OC)c2)C2=C1CC(C)(C)CC2=O | · | 1 | 1 | · | 1 | · | ·
CCOC(=O)N(C)[C@H]1C[C@H]2c3[nH]c4ccccc4c3CCN2C(=O)[C@H]1[C@H](C)O | · | · | · | · | 50* | 8 | 5.9*
Clc1ccc(-c2cnc3cccnn23)cc1 | · | · | · | · | 32* | 37* | 22* | K7 EDANS ctr=>70
CC(=O)Oc1ccc2cc(-c3ccccc3)c(=O)oc2c1 | 81* | 81* | -1 | 27 | 216* | 565* | 570*
COc1ccccc1Oc1coc2c(CN3CCOCC3)c(O)ccc2c1=O | -1 | -3 | 10 | 0 | 193* | 68* | 80*
CCN1CCc2c(C#N)c(N3CCCCC3)nc(NCc3ccccc3)c2C1 | 23 | 1 | -1 | 17 | 1 | · | ·
C#Cc1ccc(NC(=O)C2(C)CCN2C(=O)C2(c3ccccc3)CCCC2)cc1 (centres undefined) | · | · | · | · | 0 | · | ·
COc1cc(/C=N\NC(=O)c2c(C)nc3cc(C)ccn23)ccc1O | 0 | -1 | -2 | 2 | 0 | · | ·
NNc1nnc(-c2ccccc2)c(-c2ccccc2)n1 | -1 | -5 | -1 | 22 | 0 | · | ·
COc1ccc(Cc2c(C3CCCCC3)nc3c(C)cc(Br)cn23)c(C)c1 | · | · | · | · | -3 | · | ·
Cc1ccccc1CN(C)C(=O)CNC(=O)c1ccc2ccccc2c1 | · | 4 | 1 | · | 0 | · | ·
O=C(c1ccco1)N1N=C(c2ccco2)CC1c1ccc(Cl)cc1Cl (centres undefined) | · | · | · | · | -1 | · | ·
